{"source": "ChEMBL document CHEMBL5724801", "about": "“EUbOPEN Chemogenomics Library - Multiplex” (2024)", "tested_on": "HEK-293T", "assay": "Multiplex assay against HEK293T", "assay_type": "toxicity, cell-based", "conditions": "human", "procedure,_shortened": "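With compound added, live cells were imaged on a CQ1 microscope at 37°C and 5% CO2; staining with Hoechst33342, BioTracker Green Microtubule Cytoskeleton Dye, MitoTracker Red and Annexin V Alexa Fluor 680 had been done at seeding. The CellPathfinder machine-learning gating scheme split cells into Hoechst high-intensity objects or normal cells, normal cells into healthy, pyknosed or fragmented nuclei, and pyknosed cells into mitotic or apoptotic. The tubulin, mitochondrial-mass and membrane-permeability phenotypes are per cents of healthy-nucleus cells.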", "key": {"[1]": {"conditions": "12 h, 1 µM, compound concentration 1 uM"}, "[2]": {"conditions": "12 h, 10 µM, compound concentration 10 uM"}, "[3]": {"conditions": "24 h, 1 µM, compound concentration 1 uM"}, "[4]": {"conditions": "24 h, 10 µM, compound concentration 10 uM"}, "[5]": {"conditions": "48 h, 1 µM, compound concentration 1 uM"}, "[6]": {"conditions": "48 h, 10 µM, compound concentration 10 uM"}}, "note": "Where “and” joins values, the source holds several entries; their conditions need not be identical. Equal entries are not always repeated.", "data": [{"smiles": "COC(=O)C1=C(C)NC(C)=C(C(=O)OC(C)C)C1c1cccc2nonc12", "note": "(stereo unspecified) [ISRADIPINE]", "values": [{"measurement": "Population Apoptotic (%)", "setting": "[1]", "result": "14.42% and 4.72%"}, {"measurement": "Population Fragmented Nuclei (%)", "setting": "[1]", "result": "2.79% and 5.84%"}, {"measurement": "Population Hoechst High Intensity Objects (%)", "setting": "[1]", "result": 0, "unit": "%"}, {"measurement": "Population Membrane Permeable-Phenotype (%)", "setting": "[1]", "result": 0, "unit": "%"}, {"measurement": "Population Mitochondria Different-Phenotype (%)", "setting": "[1]", "result": "37.14% and 47.83%"}, {"measurement": "Population Mitotic Cells (%)", "setting": "[1]", "result": "85.58% and 95.28%"}, {"measurement": "Population Normal (%)", "setting": "[1]", "result": 100, "unit": "%"}, {"measurement": "Population Pyknosed Nuclei (%)", "setting": "[1]", "result": "32.2% and 77.37%"}, {"measurement": "Total Cell Count", "setting": "[1]", "result": "323 and 137"}, {"measurement": "Population Apoptotic (%)", "setting": "[2]", "result": "3.97% and 9.29%"}, {"measurement": "Population Fragmented Nuclei (%)", "setting": "[2]", "result": "0.97% and 1.28%"}, {"measurement": "Population Hoechst High Intensity Objects (%)", "setting": "[2]", "result": "0.32% and 0%"}, {"measurement": "Population Membrane Permeable-Phenotype (%)", "setting": "[2]", "result": "0.65% and 0%"}, {"measurement": "Population Mitochondria Different-Phenotype (%)", "setting": "[2]", "result": "39.61% and 35.71%"}, {"measurement": "Population Mitotic Cells (%)", "setting": "[2]", "result": "96.03% and 90.71%"}, {"measurement": "Population Normal (%)", "setting": "[2]", "result": "99.68% and 100%"}, {"measurement": "Population Pyknosed Nuclei (%)", "setting": "[2]", "result": "49.03% and 89.74%"}, {"measurement": "Total Cell Count", "setting": "[2]", "result": "309 and 156"}, {"measurement": "Population Apoptotic (%)", "setting": "[3]", "result": "10.81% and 2.08%"}, {"measurement": "Population Fragmented Nuclei (%)", "setting": "[3]", "result": "3.28% and 3.47%"}, {"measurement": "Population Healthy Nuclei (%)", "setting": "[3]", "result": "76.5% and 41.04%"}, {"measurement": "Population Hoechst High Intensity Objects (%)", "setting": "[3]", "result": "0% and 1.14%"}, {"measurement": "Population Membrane Permeable-Phenotype (%)", "setting": "[3]", "result": "2.62% and 1.41%"}, {"measurement": "Population Mitochondria Different-Phenotype (%)", "setting": "[3]", "result": "16.9% and 15.49%"}, {"measurement": "Population Mitotic Cells (%)", "setting": "[3]", "result": "89.19% and 97.92%"}, {"measurement": "Population Normal (%)", "setting": "[3]", "result": "100% and 98.86%"}, {"measurement": "Population Pyknosed Nuclei (%)", "setting": "[3]", "result": "20.22% and 55.49%"}, {"measurement": "Population Tubulin-Different-Phenotype (%)", "setting": "[3]", "result": "7.62% and 1.41%"}, {"measurement": "Population Apoptotic (%)", "setting": "[4]", "result": "14.52% and 14.29%"}, {"measurement": "Population Fragmented Nuclei (%)", "setting": "[4]", "result": "1% and 1.72%"}, {"measurement": "Population Hoechst High Intensity Objects (%)", "setting": "[4]", "result": "0.5% and 0%"}, {"measurement": "Population Membrane Permeable-Phenotype (%)", "setting": "[4]", "result": "1.48% and 0%"}, {"measurement": "Population Mitochondria Different-Phenotype (%)", "setting": "[4]", "result": "27.68% and 22.58%"}, {"measurement": "Population Mitotic Cells (%)", "setting": "[4]", "result": "85.48% and 85.71%"}, {"measurement": "Population Normal (%)", "setting": "[4]", "result": "99.5% and 100%"}, {"measurement": "Population Pyknosed Nuclei (%)", "setting": "[4]", "result": "31.08% and 80.46%"}, {"measurement": "Population Tubulin-Different-Phenotype (%)", "setting": "[4]", "result": "40.59% and 25.81%"}, {"measurement": "Total Cell Count", "setting": "[4]", "result": "401 and 174"}, {"measurement": "Population Apoptotic (%)", "setting": "[5]", "result": "8.94% and 17.46%"}, {"measurement": "Population Fragmented Nuclei (%)", "setting": "[5]", "result": "4.71% and 1.73%"}, {"measurement": "Population Healthy Nuclei (%)", "setting": "[5]", "result": "86.76% and 76.47%"}, {"measurement": "Population Hoechst High Intensity Objects (%)", "setting": "[5]", "result": "0% and 1.03%"}, {"measurement": "Population Membrane Permeable-Phenotype (%)", "setting": "[5]", "result": "5.91% and 5.88%"}, {"measurement": "Population Mitochondria Different-Phenotype (%)", "setting": "[5]", "result": "13.5% and 15.84%"}, {"measurement": "Population Mitotic Cells (%)", "setting": "[5]", "result": "91.06% and 82.54%"}, {"measurement": "Population Normal (%)", "setting": "[5]", "result": "100% and 98.97%"}, {"measurement": "Population Pyknosed Nuclei (%)", "setting": "[5]", "result": "8.52% and 21.8%"}, {"measurement": "Population Apoptotic (%)", "setting": "[6]", "result": "9.09% and 15.38%"}, {"measurement": "Population Fragmented Nuclei (%)", "setting": "[6]", "result": "2.12% and 2.49%"}, {"measurement": "Population Healthy Nuclei (%)", "setting": "[6]", "result": "83.92% and 48.96%"}, {"measurement": "Population Hoechst High Intensity Objects (%)", "setting": "[6]", "result": "0.14% and 0%"}, {"measurement": "Population Membrane Permeable-Phenotype (%)", "setting": "[6]", "result": "6.22% and 3.39%"}, {"measurement": "Population Mitochondria Different-Phenotype (%)", "setting": "[6]", "result": "41.85% and 34.75%"}, {"measurement": "Population Mitotic Cells (%)", "setting": "[6]", "result": "90.91% and 84.62%"}, {"measurement": "Population Normal (%)", "setting": "[6]", "result": "99.86% and 100%"}, {"measurement": "Total Cell Count", "setting": "[6]", "result": "710 and 241"}]}]}
